Measured values pooled from the literature.
Protocols differ between the studies behind these lines.
Target: Mitogen-activated protein kinase kinase kinase 1 (MAP3K1, Homo sapiens, UniProt Q13233)

SMILES	read-out	mode	method	concentration	measurement	value
FC(F)(F)Oc1cccc(-c2cnc3ccc(-c4ccncc4)nn23)c1	enzyme activity	inhibitor	radiometric	1 µM	activity vs control	94%
Cc1ccc(C(=O)Nc2ccc(CN3CCN(C)CC3)c(C(F)(F)F)c2)cc1C#Cc1cnc2cccnn12	enzyme activity	inhibitor		23.5 nM	remaining activity	82%
CC(C)(C)c1nc(-c2cccc(NS(=O)(=O)c3c(F)cccc3F)c2F)c(-c2ccnc(N)n2)s1	enzyme activity	inhibitor	radiometric	1 µM	remaining activity	84%
CC1CCCN1c1nccc(-c2cnn3ncccc23)n1 (stereo not shown)	binding			1 µM	remaining binding	87%
Cc1sc(C(=O)NC2COC2)cc1-n1cc(NC(=O)Nc2c(F)cccc2Cl)cn1	enzyme activity	inhibitor		10 µM	remaining activity	94.5%
COc1cc(/C=C/C(=O)CC(=O)/C=C/c2ccc(O)c(OC)c2)ccc1O	enzyme activity	inhibitor		1 µM	activity vs control	89%
Nc1ncnc2occ(-c3ccc(NC(=O)Nc4cc(C(F)(F)F)ccc4F)cc3)c12	cell-free assay	inhibitor		20 µM	remaining signal	6.9%
Cn1c(=O)n(-c2ccc(C(C)(C)C#N)cc2)c2c3cc(-c4cnc5ccccc5c4)ccc3ncc21	enzyme activity	inhibitor		10 µM	remaining activity	67%
O=C(Nc1cnn(-c2csc(C(=O)NC3COC3)c2)c1)Nc1c(F)cccc1Cl	enzyme activity	inhibitor		5 µM	remaining activity	98.7%
COc1cc(Nc2cnc(C#N)c(O[C@H](C)CN(C)C)n2)ncc1-c1cnn(C)c1	enzyme activity	inhibitor	radiometric	1 µM	remaining activity	92%
CN(C)C(=O)Cn1cc(-c2nc([C@@](C)(c3ccc(-c4cnc(N)nc4)cc3)C3CC3)no2)cn1	cell-free assay		competition with immobilised ligand	1 µM	remaining binding	90%
CC(C)(C)c1nc2c(s1)c1nc(N)ncc1c1ccc(NS(=O)(=O)c3c(F)cccc3F)c(F)c12	enzyme activity	inhibitor	radiometric	1 µM	remaining activity	90%
CS(=O)(=O)NCC[C@H](NC(=O)c1cncc2c1cnn2-c1ccc(F)cc1)c1ccnc(S(C)(=O)=O)c1	cell-free assay		competition with immobilised ligand	1 µM	remaining binding	100%
CC(C)(O)[C@H]1CC[C@H](Nc2ccc3ncc(-c4cccc(C(F)(F)F)c4)n3n2)CC1	enzyme activity	inhibitor		1 µM	remaining activity	99%
Oc1cccc(-c2nc(N3CCOCC3)c3oc4ncccc4c3n2)c1	enzyme activity	inhibitor		10 µM	remaining activity	97%
CN(C)C(=O)Cn1cc(-c2nc(C3(c4ccc(-c5cnc(N)nc5)cc4)CC3)no2)cn1	cell-free assay		competition with immobilised ligand	1 µM	remaining binding	77%
